Experimental data reported in ChEMBL document CHEMBL1125148, “(R)-4-oxo-5-phosphononorvaline: a new competitive glutamate antagonist at the NMDA receptor complex” (J Med Chem, 1990).

Tests used:
Rattus norvegicus = species on record: Rattus norvegicus; experiment: Percent inhibition of glutamate activity against cGMP was determined; format: functional
[1] = target: Glutamate receptor ionotropic, kainate 3 (Rattus norvegicus, UniProt P42264); experiment: Binding affinity towards Ionotropic glutamate receptor kainate using [3H]-kainic acid as radioligand; Inactive
Glutamate receptor 1 = Glutamate receptor 1 (Rattus norvegicus, UniProt P19490); experiment: Binding affinity towards AMPA receptor using [3H]AMPA as radioligand; Inactive
[2] = In vitro binding affinity towards N-methyl-D-aspartate glutamate receptor of the glutamate receptor using [3H]CPP as radioligand in rat cerebral cortical membranes.; format: cell membranes, Membrane
Method in brief: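 Rat brain membranes incubated with 10 nM [3H]CPP across a range of unlabeled antagonist concentrations. Specific binding was measured by centrifugation assay and expressed as percent inhibition versus concentration.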

Glutamate receptor 1, sequence (P19490 whole entry): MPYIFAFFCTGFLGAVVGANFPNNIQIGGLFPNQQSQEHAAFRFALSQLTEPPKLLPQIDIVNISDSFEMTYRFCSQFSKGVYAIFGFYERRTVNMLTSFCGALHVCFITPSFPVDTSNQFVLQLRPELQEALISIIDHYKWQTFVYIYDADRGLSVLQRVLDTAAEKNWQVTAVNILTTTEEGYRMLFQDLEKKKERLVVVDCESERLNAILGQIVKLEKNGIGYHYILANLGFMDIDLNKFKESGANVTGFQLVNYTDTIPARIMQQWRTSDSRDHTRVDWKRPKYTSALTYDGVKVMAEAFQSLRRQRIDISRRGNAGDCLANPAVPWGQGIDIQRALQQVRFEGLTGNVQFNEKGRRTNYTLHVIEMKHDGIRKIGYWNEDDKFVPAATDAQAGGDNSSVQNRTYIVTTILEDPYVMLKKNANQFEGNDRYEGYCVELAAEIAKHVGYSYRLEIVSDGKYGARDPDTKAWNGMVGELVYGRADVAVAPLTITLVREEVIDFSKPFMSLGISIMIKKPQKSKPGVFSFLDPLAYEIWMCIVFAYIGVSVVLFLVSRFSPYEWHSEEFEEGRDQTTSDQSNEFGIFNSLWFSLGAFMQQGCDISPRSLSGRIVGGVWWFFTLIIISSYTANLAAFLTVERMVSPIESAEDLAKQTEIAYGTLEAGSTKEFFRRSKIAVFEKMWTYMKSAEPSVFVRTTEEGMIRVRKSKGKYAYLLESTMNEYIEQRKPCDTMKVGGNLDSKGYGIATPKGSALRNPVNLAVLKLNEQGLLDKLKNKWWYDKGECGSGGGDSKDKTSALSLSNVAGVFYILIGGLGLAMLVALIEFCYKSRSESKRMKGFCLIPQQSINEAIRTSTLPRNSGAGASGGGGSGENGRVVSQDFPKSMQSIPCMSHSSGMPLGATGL
Glutamate receptor ionotropic, kainate 3, sequence (P42264 whole entry): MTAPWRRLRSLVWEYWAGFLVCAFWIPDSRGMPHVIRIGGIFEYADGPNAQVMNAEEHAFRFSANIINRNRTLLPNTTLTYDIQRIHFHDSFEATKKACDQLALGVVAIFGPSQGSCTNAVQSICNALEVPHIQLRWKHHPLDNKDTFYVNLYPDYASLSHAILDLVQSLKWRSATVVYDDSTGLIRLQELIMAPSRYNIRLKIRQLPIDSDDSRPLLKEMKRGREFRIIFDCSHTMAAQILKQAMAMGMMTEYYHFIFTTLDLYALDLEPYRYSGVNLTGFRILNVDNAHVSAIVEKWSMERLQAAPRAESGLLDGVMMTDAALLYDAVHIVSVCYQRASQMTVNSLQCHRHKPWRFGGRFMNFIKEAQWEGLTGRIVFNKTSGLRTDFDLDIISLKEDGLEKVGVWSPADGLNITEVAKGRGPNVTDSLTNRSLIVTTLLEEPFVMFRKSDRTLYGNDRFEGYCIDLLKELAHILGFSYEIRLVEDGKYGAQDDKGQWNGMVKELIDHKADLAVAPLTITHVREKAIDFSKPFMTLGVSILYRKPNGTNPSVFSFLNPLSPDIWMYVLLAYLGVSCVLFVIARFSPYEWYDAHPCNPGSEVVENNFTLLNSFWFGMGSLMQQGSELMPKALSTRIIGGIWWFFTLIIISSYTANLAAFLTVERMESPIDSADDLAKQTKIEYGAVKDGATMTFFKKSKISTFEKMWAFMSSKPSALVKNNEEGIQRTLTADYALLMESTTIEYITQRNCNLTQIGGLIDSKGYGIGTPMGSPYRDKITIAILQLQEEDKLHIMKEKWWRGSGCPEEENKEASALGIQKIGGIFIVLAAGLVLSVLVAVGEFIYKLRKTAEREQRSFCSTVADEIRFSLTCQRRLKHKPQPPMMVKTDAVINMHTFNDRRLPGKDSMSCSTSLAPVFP

| SMILES | IC50 (Rattus norvegicus) | Ki [1] | Ki (Glutamate receptor 1) | Ki [2] |
| --- | --- | --- | --- | --- |
| O=C(O)C1CN(CCCP(=O)(O)O)CCN1 (stereo not given) | 0.8 µM | > 100 µM | > 100 µM | 0.131 µM |
| NC(CCCP(=O)(O)O)C(=O)O (stereo not given) | 5.5 µM | > 100 µM | > 100 µM | 0.176 µM |
| N[C@H](CC(=O)CP(=O)(O)O)C(=O)O | 5.9 µM | > 100 µM | > 100 µM | 0.109 µM |
| NC(CCCCCP(=O)(O)O)C(=O)O (stereo not given) [AP-7] | 14.1 µM | > 100 µM | > 100 µM | 0.73 µM |
| O=C(O)[C@@H]1C[C@H](CP(=O)(O)O)CCN1 [SELFOTEL] | 1.1 µM | > 100 µM | > 100 µM | 0.099 µM |
